Experiment: Toxicity liver stage against HepG2, at 10uM
Type: cell-based
Parameters: test concentration 10 uM, cell line HepG2-A16-CD81EGFP
Settings: human, HepG2-A16-CD81EGFP cells; read-out: INHIBITION
In short: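 Uninfected HepG2-A16-CD81EGFP cells, 3 × 10^3 per well, 1536-well, plated on prespotted compound at 10 μM final, parasite-free screening media added to match infected plates; puromycin 10 μM positive, DMSO 0.5% negative; run in parallel with 48 h PbLuc assay at 37 °C, 5% CO2; viability by CellTiter-Glo luminescence, normalized to controls.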

SMILES	cytotoxicity at 10 µM [%]
CCOc1no[n+]([O-])c1-c1ccccc1	-6.59
Cn1cc(CN2CCOC(Cc3cccc(F)c3)C2)cn1 (centres undefined)	-2.62
Cc1nc(N2CCN(C)CC2)ncc1C(=O)N1CCCCC1	0.305
COC(=O)CC1c2cccnc2C(=O)N1Cc1ccccc1 (centres undefined)	1.19
O=C(NCCc1c[nH]cn1)c1ccc2c(c1)C(=O)N(C1CCCC1)C2=O	-6.09
CSCCC(Nc1nc(C)cc(C)n1)C(=O)NC1CCCC1 (centres undefined)	-4.87
COc1nn(C)cc1C(=O)NCC1(O)CCc2ccccc2C1 (centres undefined)	-6.98
Cc1cc(C(O)CCNS(=O)(=O)c2ccc(Cl)s2)c(C)o1 (centres undefined)	-3.95
COCC(=O)NCc1cc(=O)n2c(n1)CN(Cc1ccoc1)CCC2	-124
Cc1cccc(CN2CC3(CCNCC3)OCC2=O)n1	-21.7
CC(C)(C)CC(=O)N1CC[C@@H]2[C@H](CC1)N(S(C)(=O)=O)CCS2(=O)=O	-8.68
CC(=O)N1CCN(c2ncnc3cc4c(cc23)OCCO4)CC1	13.4
CCN1CCN(c2nsc(-c3cccnc3)c2C#N)CC1	-4.2
CCn1nc(C)c2nc(C(C)C)nc(NCc3ccccn3)c21	7.09
CN(Cc1cnn(C)c1)C(=O)c1cc(C(F)(F)F)n(C)n1	8.52
CCn1cc(S(=O)(=O)NC2CCCC2)cn1	-7.31
CC1(C(=O)N2CCN(c3cnccn3)CC2)CNCCO1 (centres undefined)	6.99
Cc1cc(N2CCOC(c3ccc(C(N)=O)cn3)C2)ncn1 (centres undefined)	5.45
CNc1ccc(CC2CCCN(Cc3c[nH]cn3)C2)nn1 (centres undefined)	-1.71
Cc1cnc(-c2nc(O)c3c(n2)CN(C(=O)C2CCCC2)CC3)cn1	-1.39
Cc1ccc(C(=O)N2CCCCC2c2[nH]ncc2S(C)(=O)=O)s1 (centres undefined)	-11.4
CCc1nccn1-c1cccc(C2CCCN2S(=O)(=O)N(C)C)n1 (centres undefined)	-9.85

SMILES	cytotoxicity at 10 µM [%]
CS(=O)(=O)c1ccc(NC(=O)NC2(c3ccccc3)CCC2)cc1	5.64
CNC(=O)CN1CCC(CN(C)Cc2ccccc2N(C)C)CC1	-6.23
Cc1n[nH]c(C2CN(CCNC3CCCCC3)CCO2)n1 (centres undefined)	-8.29
CC(OCC1CC1)C(=O)Nc1cccc(C(=O)Nc2ccccn2)c1 (centres undefined)	2.56
CC1CN(CC(=O)NCc2ccc(F)cc2)CCN1c1nccs1 (centres undefined)	-1.22
CCN(CC)S(=O)(=O)NCC1COc2ccccc2O1 (centres undefined)	0.347
CC(=O)c1cccc(OCCCC(=O)NC(C#N)CC(C)C)c1 (centres undefined)	-41.3
NC(=O)c1cnn2c1NCC(CNCC1(c3ccccc3)CCCC1)C2 (centres undefined)	-7.38
CC(C)C(C)NC(=O)CNc1cc2c(cc1Cl)NC(=O)CO2 (centres undefined)	0.529
COc1ccc2[nH]cc(C3CCN(CCC(N)=O)CC3)c2c1	-1.22
Cc1nc(CN2CCC(CNC(=O)C3(C)CCCC3)CC2)oc1C	7.66
CC(C)CNC(=O)Cn1cc(C(N)=O)c(-c2ccccc2)n1	-6.98
c1cnn(CC2CN(CCCOc3ccc4c(c3)OCO4)CCO2)c1 (centres undefined)	0.568
CC(C)N(Cc1ccc(Cl)c(Cl)c1)C(=O)CCn1cncn1	6.63
Cc1ccc(CNC(=O)CCN2CCN(c3ccccn3)CC2)n1C	19.8
Cn1cnc2c1CCN(C(C(=O)N1CCCCC1)c1ccccc1)C2 (centres undefined)	-5.34
O=C(COCC1CC1)Nc1ncccc1O	11
N#Cc1cnn(CCN2CCOC(CNc3cccnn3)C2)c1 (centres undefined)	-3.85
CC(C)c1nn(C)c(N(C)C)c1CNC1CCC(O)CC1 (centres undefined)	1.63
O=C(NC1(C(=O)NC2CCCC2)CCCC1)c1ccc2[nH]ncc2c1	4.73
CNc1cc2c(nn1)CCN(C(=O)c1ccccc1-n1cccn1)C2	1.91
CCc1nncn1CCNC(=O)Nc1ccc(OC)c(C)c1	9.89

SMILES	cytotoxicity at 10 µM [%]
CN(c1ccc(CNc2c(Cl)cccc2C#N)cc1)S(C)(=O)=O	-66.9
FC(F)(F)C1CCc2nnc(CNCc3ccsc3)n2C1 (centres undefined)	0.847
NS(=O)(=O)CCNC(=O)c1nnn(-c2ccc(F)cc2)c1C1CC1	-14.3
COc1ccc(C(CO)NC(=O)Nc2cccc(C#N)c2)cc1 (centres undefined)	-17.9
O=C(NCC(O)c1ccc(F)c(F)c1)c1cccnc1O (centres undefined)	-13.6
CCc1ncncc1C(=O)NCCN1CCC(C)CC1	-15.6
CCc1cnc(N2C[C@@H]3[C@@H](C(=O)N(C)C)CCS(=O)(=O)[C@@H]3C2)nc1	-108
Cn1cc(C2COC3(CCN(C(=O)c4cccn4C)CC3)C2)cn1 (centres undefined)	-75.4
O=C(c1cscn1)N1CCC[C@]2(C[C@@H](OCC3CC3)CO2)C1	-69.9
CC(C)NC(=O)c1cc2c(c3ccccc3n2C)n1C(=O)N(C)C	-79.4
COCC(=O)N1CCCC2(CCN(c3ccsc3)C2=O)C1 (centres undefined)	6.66
c1ccc(CN2C[C@@H]3OCCN(CC4CCCO4)[C@@H]3C2)nc1 (some centres undefined)	0.616
COc1ccc2[nH]cc(-c3ccnc(N4CCC(C)CC4)n3)c2c1	-7.3
CC[C@H](C)[C@H](N)C(=O)Nc1nc(-c2cnc(N3CCOCC3)nc2)cs1	-8.72
CN(CCc1ccccc1)C(=O)CN1C(=O)OC[C@@H]1c1ccccc1	-47
O=C(O)c1ccc(C2CCCN(C(=O)c3ccc[nH]3)C2)cc1 (centres undefined)	-10.5
Cc1ncccc1Oc1ncnc(N2CCCC(O)(CO)CC2)c1C (centres undefined)	4.3
CCNc1ncc(C(=O)N2CCc3c(nc(C)nc3N(C)C)C2)cn1	-3.28
O=C(c1ccncc1F)N1CCCC(c2nccn2CC2CCC2)C1 (centres undefined)	5.94
O=C1CC2(CCN(CCCO)CC2)CN1Cc1ccc(F)c(F)c1	-7.73
COCCN(Cc1cnn(C)c1)C(=O)C1CCN(C2CCCCC2)CC1	12.6
Cc1ccccc1C1CCN(CCNC(=O)CS(C)(=O)=O)C1 (centres undefined)	-49.5

SMILES	cytotoxicity at 10 µM [%]
CCCC(=O)Nc1ccc(CC(=O)N(CC)CC2CCCCO2)cc1 (centres undefined)	-9.24
CCN(CC)Cc1cc(C(=O)N2CC[C@@]3(O)CCCC[C@H]3C2)c(C)o1	2.93
Nc1ncc(C(=O)N2CCCC(N)CC2)c(-c2ccccc2)n1 (centres undefined)	-132
O=C(CCc1cccs1)N1CCc2[nH]nc(COc3ccccc3)c2C1	0.621
CCc1nnc(CN(C)c2cc(C)nc3c(C)c(C)nn23)o1	0.126
Cc1cncc(C(=O)N2CCNCC2C(=O)Nc2ccc(C)nc2)c1 (centres undefined)	-5.19
COCCc1ncc(CN2CCCC(C(=O)c3ccccc3)C2)cn1 (centres undefined)	-1.38
Cc1ccsc1-c1cc(C(=O)O)cc(S(=O)(=O)NCc2ccccn2)c1	-63.8
C=C(C)COc1ccccc1CNC(CC)c1ccnn1C (centres undefined)	-4.7
Clc1ccc(CN2CCC(C3CCN(Cc4cccnc4)CC3)C2)cc1 (centres undefined)	11.3
Cc1ccc(C(=O)N2CCC3(CCC(=O)N(CC(N)=O)C3)CC2)cc1	-0.527
CCCc1nc(N2CC[C@@H](c3ccc4ccccc4c3)[C@H](O)C2)no1	-0.471
CC(=O)c1cc(CN2C[C@@H](C(=O)O)[C@H](c3cccnc3)C2)cs1	4.11
O=C(c1cc(Br)ccc1Cl)N1CCN(Cc2ccco2)CC1	-49.4
CCC(C(=O)NCc1cc(N2CCOCC2)ncn1)n1cccn1 (centres undefined)	1.44
CN(C)C(=O)CCCNC(=O)C(c1cccc(F)c1)N(C)C (centres undefined)	-25.3
Cc1ccc(C(=O)N2CCC3(CCC(=O)N(CC(N)=O)C3)CC2)c(O)c1	-11.5
CC(C)Cc1noc(CN(C)C(=O)C2COc3ccccc3C2)n1 (centres undefined)	-9.12
C=Cc1ccc(C(=O)N2CCCC(Nc3ccc(F)cc3)C2)cc1 (centres undefined)	-22.1
Cc1noc(C)c1C1CCCN1C(=O)CN1CC2(CCNCC2)OC1=O (centres undefined)	-5.24
C[C@H](O)CNC(=O)c1cnc(-c2ccccc2)nc1O	-17.8
CSc1ncc(Cl)c(C(=O)NC(Cc2ccccc2)C(=O)O)n1 (centres undefined)	-17.3

SMILES	cytotoxicity at 10 µM [%]
CS(=O)(=O)N1CCCC(C(=O)Nc2cnn(Cc3ccc(Cl)cc3)c2)C1 (centres undefined)	-6.5
O=C(CN1CCC(c2ccccc2)C1)NC(=O)NCC(F)(F)F (centres undefined)	-12.1
Cc1cc(CN2CCN(c3nn4cc(C)nc4s3)CC2)on1	6.4
Cc1cnn(C2CCCN(C(=O)c3ccnc(-n4ccnc4)c3)C2)c1 (centres undefined)	-1.88
O=C(NCc1cccnc1)C1CC(=O)N(CC2CC2)C1 (centres undefined)	-3.46
O=C(NCCCn1cncn1)NCC(c1ccccc1)N1CCCC1 (centres undefined)	-3.99
CC1CCN(C(=O)CN(Cc2ccco2)C2CC2)CC1	-4.74
CN(Cc1ncc(-c2ccccc2)o1)CC1CCCN1c1cccnn1 (centres undefined)	3.75
Cc1ncc(CN(C)CCO)c2cc(C(=O)c3ccc(Br)cc3)oc12	-0.227
COc1ccc(Cn2c(C3CCNCC3)cc3cccnc32)cc1	-4.45
O=C(COc1ccccc1)N1C[C@@H](O)[C@H](N2CCCC2)C1	-6.54
CCN1CCCC12CCN(C(=O)c1ccsc1)CC2	-152
COCCN1CCN(Cc2ccncc2)c2ncccc2C1	-70.9
COCC1CN(Cc2ccc(C)o2)Cc2cnn(CC3CCOCC3)c21 (centres undefined)	1.87
Cn1cccc1C(=O)N1C[C@@H]2CCN(c3cccnc3)C[C@@H]2C1	-58.3
COCCNC(=O)C[C@@H]1COC[C@H]2CN(CC3CCOCC3)C[C@@H]12	-92.9
O=C([C@H]1C[C@H]2OCC[C@H]2N(Cc2cccnc2)C1)N1CCCCO1	-69.8
CCOCCN1Cc2ncn(C)c2C(COCC2CCOCC2)C1 (centres undefined)	-70.6
O=C(c1ccco1)N1C[C@H]2CCCN(Cc3cccs3)[C@H]2C1	5.71
CC(C)CN1CC[C@@H]2[C@H](CC1)N(C(=O)c1ccccc1)CCS2(=O)=O	-128
O=C1C[C@@H]2CC[C@H](CN1)N2C(=O)CCc1ccsc1	-6.06
